One data set has as its target T1, Isocitrate lyase (Mycobacterium tuberculosis, UniProt P9WKK7).
T1 sequence (P9WKK7 whole entry): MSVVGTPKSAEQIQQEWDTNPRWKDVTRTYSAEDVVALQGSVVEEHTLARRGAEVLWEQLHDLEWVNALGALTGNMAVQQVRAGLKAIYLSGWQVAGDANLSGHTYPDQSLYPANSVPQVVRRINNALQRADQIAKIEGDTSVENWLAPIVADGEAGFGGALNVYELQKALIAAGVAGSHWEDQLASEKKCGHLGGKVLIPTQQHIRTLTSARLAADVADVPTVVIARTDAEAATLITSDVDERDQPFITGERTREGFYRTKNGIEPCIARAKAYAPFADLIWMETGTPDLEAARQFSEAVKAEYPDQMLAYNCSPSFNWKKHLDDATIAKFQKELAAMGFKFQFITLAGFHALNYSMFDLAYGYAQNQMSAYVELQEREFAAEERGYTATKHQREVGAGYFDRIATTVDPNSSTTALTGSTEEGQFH
Briefly: Inhibition of Mycobacterium tuberculosis isocitrate lyase.

Data set [1] concerns Mycolicibacterium smegmatis. As to the kind of experiment: Antimycobacterial activity against active log phase Mycobacterium smegmatis ATCC 14468 by agar dilution method. The format is functional. In short, it runs like this:
(§1)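 Log-phase cultures (M. tuberculosis H37Rv at OD 600; M. smegmatis ATCC 14468) tested by agar dilution following NCCLS-type MIC procedure, in duplicate. MIC taken as lowest concentration giving complete inhibition of bacterial growth.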

Data set [2] deals with Mycolicibacterium smegmatis. As to the kind of experiment: Antimycobacterial activity against 6-weeks nutrient starved phase cultures of Mycobacterium smegmatis ATCC 14468 treated for 7 days measured after 4 weeks by agar dilution method. The format is functional.
Data set [3] has as its system Mycobacterium tuberculosis. As to the kind of experiment: Antimycobacterial activity against 6-weeks nutrient starved phase cultures of Mycobacterium tuberculosis H37Rv treated for 7 days measured after 4 weeks by agar dilution method. The format is functional. Background: In agar dilution, organisms are placed on agar that contains the substance at set levels.
Data set [4] relates to Mycobacterium tuberculosis. As to the kind of experiment: Antimycobacterial activity against active log phase Mycobacterium tuberculosis H37Rv by agar dilution method. The format is functional. In short, it runs like this: as §1
Data set [5] can be described thus: Cytotoxicity against African green monkey Vero cells after 72 hrs by MTT assay. The format is cell-based. To be noted: chlorocebus sabaeus. In a few lines:
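Vero cells exposed to a single concentration of 62.5 µg/mL for 72 h; viability read by cellular conversion of MTT to formazan (non-radioactive cell proliferation assay).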
In general terms: Tetrazolium dyes change colour on reduction, which living cells bring about.

Data set [6] is described as follows: Selectivity index, ratio of CC50 for African green monkey Vero cells to MIC for 6-weeks nutrient starved phase cultures of Mycobacterium tuberculosis H37Rv. The format is functional.
Data set [7] has as its system Mycobacterium tuberculosis. Briefly: Ratio of isoniazid MIC to compound MIC for active log phase Mycobacterium tuberculosis H37Rv by agar dilution method. The format is functional. In short, it runs like this: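 MIC by agar dilution, following NCCLS-type guidance, against log-phase M. tuberculosis H37Rv (OD 600), run in duplicate. MIC is the lowest concentration that gives complete inhibition of bacterial growth. The line's ratio is isoniazid MIC divided by compound MIC.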

Data set [8] relates to Mycobacterium tuberculosis. Briefly: Ratio of MIC for 6-weeks nutrient starved phase cultures of Mycobacterium tuberculosis H37Rv to MIC for active log phase Mycobacterium tuberculosis H37Rv. The format is functional.

≈ marks a conversion by molar mass, not a printed value. Some results are limits rather than exact numbers.

The IC50 is the concentration that inhibits the measured activity by half. Usually MIC stands for the lowest concentration found to suppress growth. Turning to `CCN1CCN(C(=O)CC[N+](=O)[O-])CC1`, on Isocitrate lyase, the IC50 was found to be 12.6 µM. The MIC in [1] came out at 58.1 µM (≈ 12.5 µg/mL); in data set [2], 116 µM (≈ 25 µg/mL); in data set [3] it was 29 µM (≈ 6.25 µg/mL); in data set [4], 58.1 µM (≈ 12.5 µg/mL).
For `O=C(CC[N+](=O)[O-])Nc1ccccc1`, the MIC was 129 µM (≈ 25 µg/mL) in [1], greater than 257 µM in [2], 64.4 µM (≈ 12.5 µg/mL) in data set [3] and 257 µM (≈ 50 µg/mL) in data set [4].
For `O=C(CC[N+](=O)[O-])N1CCN(c2ccccc2)CC1`, the IC50 at Isocitrate lyase was determined as 41.2 µM. The MIC is 190 µM (≈ 50 µg/mL) in data set [1], greater than 190 µM in [2], 47.5 µM (≈ 12.5 µg/mL) in data set [3] and 190 µM (≈ 50 µg/mL) in data set [4].
Turning to `O=C(O)CC[N+](=O)[O-]`, the IC50 at Isocitrate lyase stood at 116 µM. Also, the MIC in data set [1], in data set [2], in [3] and in data set [4] was greater than 420 µM each time.
The term CC50 denotes the concentration at which the toxic effect on the cells reaches its halfway point. `CCn1cc(C(=O)O)c(=O)c2cc(F)c(N3CCN(C(=O)CC[N+](=O)[O-])CC3C)c(F)c21` (configuration not stated) showed an IC50 against Isocitrate lyase of 1.46 µM. The compound further displayed a CC50 at 72 h in data set [5] greater than 138 µM. The minimum inhibitory concentration (MIC) turned out to be 6.91 µM (≈ 3.13 µg/mL) in data set [1], 1.72 µM (≈ 0.778 µg/mL) in data set [2], 1.72 µM (≈ 0.778 µg/mL) in data set [3] and 3.44 µM (≈ 1.56 µg/mL) in [4].
Consider `O=C(CC[N+](=O)[O-])N1CCN(Cc2ccccc2)CC1`, for which the MIC was greater than 180 µM in data set [1], greater than 180 µM in [2], 90.1 µM (≈ 25 µg/mL) in data set [3] and greater than 180 µM in data set [4].
With `O=C(CC[N+](=O)[O-])Nc1ccc(F)cc1`, the MIC in data set [1] was determined as 118 µM (≈ 25 µg/mL); in data set [2] it was 236 µM (≈ 50 µg/mL); in [3] it was 58.9 µM (≈ 12.5 µg/mL); in data set [4] it was 118 µM (≈ 25 µg/mL).
In turn, `O=C(CC[N+](=O)[O-])Nc1ccc(Cl)cc1` registered an IC50 at Isocitrate lyase of 21.3 µM. The MIC in data set [1] was found to be 54.7 µM (≈ 12.5 µg/mL); in data set [2] it was 13.7 µM (≈ 3.13 µg/mL); in data set [3], 27.3 µM (≈ 6.25 µg/mL); in [4], 109 µM (≈ 25 µg/mL).
In the case of `COc1c(N2C(C)CN(C(=O)CC[N+](=O)[O-])CC2C)c(F)cc2c(=O)c(C(=O)O)cn(C3CC3)c12` (configuration not stated), the “Selectivity Index” value in [6] is 3185. The compound also returned an IC50 against Isocitrate lyase of 0.1 µM. The values for the Ratio in data set [7] and in [8] were 4.5 and 4, respectively. This compound also registered a CC50 at 72 h in [5] greater than 127 µM. Besides, the MIC stood at 0.08 µM (≈ 0.0392 µg/mL) in data set [1], 0.08 µM (≈ 0.0392 µg/mL) in data set [2], 0.04 µM (≈ 0.0196 µg/mL) in [3] and 0.16 µM (≈ 0.0785 µg/mL) in data set [4].
In turn, `O=C(CC[N+](=O)[O-])N1CCN(c2cccc(C(F)(F)F)c2)CC1` displayed an IC50 at Isocitrate lyase of 30.2 µM. Also, the MIC in [1] amounted to 75.5 µM (≈ 25 µg/mL); in data set [2] it was 75.5 µM (≈ 25 µg/mL); in data set [3], 37.7 µM (≈ 12.5 µg/mL); in [4] it was 151 µM (≈ 50 µg/mL).
For the compound `O=C(CC[N+](=O)[O-])Nc1ccc(Br)cc1`, the IC50 against Isocitrate lyase came out at 32.5 µM. Also, the MIC is 91.5 µM (≈ 25 µg/mL) in data set [1], 91.5 µM (≈ 25 µg/mL) in data set [2], 45.8 µM (≈ 12.5 µg/mL) in data set [3] and 183 µM (≈ 50 µg/mL) in data set [4].
On to `Cc1cc(NC(=O)CC[N+](=O)[O-])ccc1Br`, for which the half-inhibitory concentration (IC50) against Isocitrate lyase was determined as 36.8 µM. The minimal inhibitory concentration (MIC) stood at 87.1 µM (≈ 25 µg/mL) in [1], 43.5 µM (≈ 12.5 µg/mL) in data set [2], 43.5 µM (≈ 12.5 µg/mL) in data set [3] and 43.5 µM (≈ 12.5 µg/mL) in data set [4].
Regarding `Cc1ccc(NC(=O)CC[N+](=O)[O-])cc1`, the MIC in [1] was 120 µM (≈ 25 µg/mL); in [2], greater than 240 µM; in data set [3], 60 µM (≈ 12.5 µg/mL); in [4], 240 µM (≈ 50 µg/mL).
With `CCn1cc(C(=O)O)c(=O)c2cc(F)c(N3CCN(C(=O)CC[N+](=O)[O-])CC3)cc21`, 0.2 µM corresponded to half-maximal inhibition against Isocitrate lyase (IC50). The CC50 at 72 h in data set [5] is greater than 149 µM. The MIC turned out to be 7.44 µM (≈ 3.13 µg/mL) in data set [1], 0.95 µM (≈ 0.399 µg/mL) in [2], 0.47 µM (≈ 0.198 µg/mL) in [3] and 1.85 µM (≈ 0.778 µg/mL) in data set [4].
Take `COc1ccc(NC(=O)CC[N+](=O)[O-])cc1`: the MIC is 112 µM (≈ 25 µg/mL) in data set [1], greater than 223 µM in data set [2], 55.8 µM (≈ 12.5 µg/mL) in data set [3] and 223 µM (≈ 50 µg/mL) in [4].
With `O=C(CC[N+](=O)[O-])Nc1ccc(Cl)cn1`, the MIC turned out to be 218 µM (≈ 50 µg/mL) in data set [1], 109 µM (≈ 25 µg/mL) in data set [2], 54.4 µM (≈ 12.5 µg/mL) in data set [3] and 109 µM (≈ 25 µg/mL) in [4].
`Cc1ccc(NC(=O)CC[N+](=O)[O-])c(C)c1`: the MIC was 225 µM (≈ 50 µg/mL) in data set [1], greater than 225 µM in [2], 75 µM (≈ 16.7 µg/mL) in data set [3] and 225 µM (≈ 50 µg/mL) in [4].
Take `Cc1ccnc(NC(=O)CC[N+](=O)[O-])c1`: the MIC in data set [1] is greater than 239 µM; in [2], 239 µM (≈ 50 µg/mL); in data set [3], 59.8 µM (≈ 12.5 µg/mL); in data set [4] it was 239 µM (≈ 50 µg/mL).
As to `CCN(CC)C(=O)CC[N+](=O)[O-]`, the MIC was 287 µM (≈ 50 µg/mL) in data set [1], greater than 287 µM in [2], greater than 287 µM in data set [3] and greater than 287 µM in data set [4].
The compound `O=C(O)c1cn(C2CC2)c2cc(N3CCN(C(=O)CC[N+](=O)[O-])CC3)c(F)cc2c1=O` returned an IC50 at Isocitrate lyase of 0.12 µM. Also, in data set [5], the CC50 at 72 h was greater than 145 µM. Also, the MIC in [1] was determined as 0.09 µM (≈ 0.0389 µg/mL); in data set [2], 0.09 µM (≈ 0.0389 µg/mL); in [3], 0.09 µM (≈ 0.0389 µg/mL); in data set [4] it was 1.8 µM (≈ 0.778 µg/mL).
For `NNC(=O)c1ccncc1` [ISONIAZID], in data set [5], the half-maximal cytotoxic concentration (CC50) at 72 h was greater than 456 µM. Moreover, the MIC is 45.6 µM (≈ 6.25 µg/mL) in data set [1], greater than 365 µM in data set [2], greater than 365 µM in data set [3] and 0.72 µM (≈ 0.0987 µg/mL) in [4].
In the case of `O=C(CC[N+](=O)[O-])N(Cc1ccccc1)Cc1ccccc1`, the MIC in data set [1] is 168 µM (≈ 50 µg/mL); in data set [2], greater than 168 µM; in data set [3], greater than 168 µM; in data set [4] it was greater than 168 µM.
Take `CCCN(CCC)C(=O)CC[N+](=O)[O-]`: the MIC in [1], in data set [2], in data set [3] and in data set [4] was greater than 247 µM each time.
In the case of `O=C(O)c1cn(C2CC2)c2cc(N3CCNCC3)c(F)cc2c1=O` [CIPROFLOXACIN], the MIC in [2] was found to be 2.35 µM (≈ 0.779 µg/mL).
